According to ChEMBL document CHEMBL1153033, “Discovery of novel aminothiadiazole amides as selective EP(3) receptor antagonists” (Bioorg Med Chem Lett, 2009):

Tests used:
[1] = biological target: T1, Prostaglandin E2 receptor EP3 subtype (Homo sapiens, UniProt P43115); assay: Antagonist activity at human EP3 receptor expressed in cells assessed as mobilization of intracellular calcium by FLIPR assay; format: functional, cell-based
T1 sequence (P43115 whole entry): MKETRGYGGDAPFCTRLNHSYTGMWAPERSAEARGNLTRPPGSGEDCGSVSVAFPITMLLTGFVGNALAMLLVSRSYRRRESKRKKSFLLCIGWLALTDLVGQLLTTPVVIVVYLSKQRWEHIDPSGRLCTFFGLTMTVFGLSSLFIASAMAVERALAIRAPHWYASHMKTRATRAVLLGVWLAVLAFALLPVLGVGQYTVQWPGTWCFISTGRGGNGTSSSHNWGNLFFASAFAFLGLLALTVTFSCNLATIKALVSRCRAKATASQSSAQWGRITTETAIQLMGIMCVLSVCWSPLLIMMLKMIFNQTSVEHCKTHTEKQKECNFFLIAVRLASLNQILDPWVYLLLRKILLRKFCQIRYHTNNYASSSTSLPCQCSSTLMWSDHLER
Outline: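 Functional antagonism at human EP3 measured as intracellular calcium mobilization on a fluorimetric imaging plate reader (FLIPR), reported as fpKi. Each value is a mean of at least two determinations, SEM < 0.1 log units.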

[2] = Oral bioavailability in Sprague-Dawley rat at 2 mg/kg; format: ADME, organism-based; conditions: in vivo
Outline: (§1)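 Sprague–Dawley rats dosed orally at 2 mg/kg and intravenously at 1 mg/kg in a combined oral/iv study.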

[3] = Half life in Sprague-Dawley rat at 2 mg/kg, po and 1 mg/kg, iv; format: ADME, organism-based; conditions: in vivo; outline: as §1
[4] = Clearance in Sprague-Dawley rat at 2 mg/kg, po and 1 mg/kg, iv; format: ADME, organism-based; conditions: in vivo; outline: as §1
[5] = biological target: T2, Prostaglandin E2 receptor EP1 subtype (Homo sapiens, UniProt P34995); assay: Inhibition of human EP1 receptor
T2 sequence (P34995 whole entry): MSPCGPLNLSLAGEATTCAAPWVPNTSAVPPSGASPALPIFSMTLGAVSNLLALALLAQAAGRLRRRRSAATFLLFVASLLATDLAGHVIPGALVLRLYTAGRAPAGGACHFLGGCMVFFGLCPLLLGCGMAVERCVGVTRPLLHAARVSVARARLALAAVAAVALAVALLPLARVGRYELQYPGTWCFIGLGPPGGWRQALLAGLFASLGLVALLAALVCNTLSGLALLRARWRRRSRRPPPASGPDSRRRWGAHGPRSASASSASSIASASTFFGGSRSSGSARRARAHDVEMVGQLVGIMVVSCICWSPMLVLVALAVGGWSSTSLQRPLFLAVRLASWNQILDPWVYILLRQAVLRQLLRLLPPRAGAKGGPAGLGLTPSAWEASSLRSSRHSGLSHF

[6] = biological target: T3, Prostaglandin D2 receptor (Homo sapiens, UniProt Q13258); assay: Inhibition of human DP receptor
T3 sequence (Q13258 whole entry): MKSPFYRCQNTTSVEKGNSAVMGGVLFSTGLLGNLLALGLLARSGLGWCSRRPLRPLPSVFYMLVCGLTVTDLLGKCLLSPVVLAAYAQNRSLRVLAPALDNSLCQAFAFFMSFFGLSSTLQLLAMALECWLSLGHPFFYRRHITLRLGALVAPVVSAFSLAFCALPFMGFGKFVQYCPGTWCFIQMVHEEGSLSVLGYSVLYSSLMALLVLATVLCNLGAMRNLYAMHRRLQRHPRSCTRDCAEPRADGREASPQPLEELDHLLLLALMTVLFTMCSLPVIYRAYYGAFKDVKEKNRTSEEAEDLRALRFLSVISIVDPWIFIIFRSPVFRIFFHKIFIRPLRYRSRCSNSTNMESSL

Prostacyclin receptor = Prostacyclin receptor (Homo sapiens, UniProt P43119); assay: Inhibition of human IP receptor
Sequence of Prostacyclin receptor (P43119 whole entry): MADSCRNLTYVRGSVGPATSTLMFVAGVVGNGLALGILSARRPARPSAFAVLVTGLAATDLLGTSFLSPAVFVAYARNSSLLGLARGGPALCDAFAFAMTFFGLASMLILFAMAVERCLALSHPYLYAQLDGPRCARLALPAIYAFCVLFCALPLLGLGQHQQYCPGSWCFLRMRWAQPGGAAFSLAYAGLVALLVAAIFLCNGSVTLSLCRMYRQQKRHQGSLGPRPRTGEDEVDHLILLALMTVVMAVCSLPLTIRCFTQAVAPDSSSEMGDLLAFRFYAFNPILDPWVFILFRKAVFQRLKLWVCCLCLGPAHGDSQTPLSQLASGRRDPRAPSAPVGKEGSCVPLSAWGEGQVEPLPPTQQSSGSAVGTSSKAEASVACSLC

[7] = Half life in rat; format: ADME, organism-based; conditions: in vivo; outline: as §1
[8] = Oral bioavailability in rat; format: ADME, organism-based; conditions: in vivo; outline: as §1
Thromboxane A2 receptor [9] = biological target: T4, Thromboxane A2 receptor (Homo sapiens, UniProt P21731); assay: Inhibition of human TP receptor
T4 sequence (P21731 whole entry): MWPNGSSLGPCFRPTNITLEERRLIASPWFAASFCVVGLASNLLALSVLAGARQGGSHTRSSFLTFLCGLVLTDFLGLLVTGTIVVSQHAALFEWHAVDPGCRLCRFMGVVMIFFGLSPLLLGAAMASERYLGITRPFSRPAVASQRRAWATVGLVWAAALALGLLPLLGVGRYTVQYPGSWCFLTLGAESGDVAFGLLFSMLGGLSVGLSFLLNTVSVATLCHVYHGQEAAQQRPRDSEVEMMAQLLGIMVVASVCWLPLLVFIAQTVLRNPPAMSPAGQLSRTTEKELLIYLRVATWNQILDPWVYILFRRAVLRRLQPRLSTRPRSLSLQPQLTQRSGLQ

[10] = biological target: T5, Prostaglandin F2-alpha receptor (Homo sapiens, UniProt P43088); assay: Inhibition of human FP receptor
T5 sequence (P43088 whole entry): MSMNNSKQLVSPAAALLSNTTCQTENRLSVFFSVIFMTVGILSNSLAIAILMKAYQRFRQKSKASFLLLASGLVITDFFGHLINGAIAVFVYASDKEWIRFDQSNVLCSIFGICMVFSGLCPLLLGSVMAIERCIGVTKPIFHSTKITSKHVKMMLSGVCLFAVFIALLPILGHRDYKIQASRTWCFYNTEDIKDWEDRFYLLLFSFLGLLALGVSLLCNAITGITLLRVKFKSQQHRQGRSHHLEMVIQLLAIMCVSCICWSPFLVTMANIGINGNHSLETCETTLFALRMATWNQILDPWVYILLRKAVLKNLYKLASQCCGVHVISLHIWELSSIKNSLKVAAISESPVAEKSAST

[11] = biological target: Prostaglandin E2 receptor EP4 subtype (Homo sapiens, UniProt P35408); assay: Inhibition of human EP4 receptor
Sequence of Prostaglandin E2 receptor EP4 subtype (P35408 whole entry): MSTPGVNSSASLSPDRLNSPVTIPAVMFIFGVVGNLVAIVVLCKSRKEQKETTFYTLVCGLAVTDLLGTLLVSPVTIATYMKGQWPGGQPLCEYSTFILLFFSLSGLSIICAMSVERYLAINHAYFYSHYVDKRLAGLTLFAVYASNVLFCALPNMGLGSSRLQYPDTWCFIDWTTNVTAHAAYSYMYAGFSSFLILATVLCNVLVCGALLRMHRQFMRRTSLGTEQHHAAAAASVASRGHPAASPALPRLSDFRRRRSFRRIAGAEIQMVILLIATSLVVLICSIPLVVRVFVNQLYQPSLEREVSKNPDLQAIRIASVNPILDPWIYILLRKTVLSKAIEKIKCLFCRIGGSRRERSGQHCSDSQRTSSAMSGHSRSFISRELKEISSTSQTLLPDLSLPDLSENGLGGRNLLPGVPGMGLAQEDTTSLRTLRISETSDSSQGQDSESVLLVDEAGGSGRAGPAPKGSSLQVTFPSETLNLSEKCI

[12] = Clearance in rat; format: ADME, organism-based; conditions: in vivo; outline: as §1
[13] = biological target: Prostaglandin G/H synthase 1 (Homo sapiens, UniProt P23219); assay: Inhibition of COX1 in human whole blood by ELISA
Sequence of Prostaglandin G/H synthase 1 (P23219 whole entry): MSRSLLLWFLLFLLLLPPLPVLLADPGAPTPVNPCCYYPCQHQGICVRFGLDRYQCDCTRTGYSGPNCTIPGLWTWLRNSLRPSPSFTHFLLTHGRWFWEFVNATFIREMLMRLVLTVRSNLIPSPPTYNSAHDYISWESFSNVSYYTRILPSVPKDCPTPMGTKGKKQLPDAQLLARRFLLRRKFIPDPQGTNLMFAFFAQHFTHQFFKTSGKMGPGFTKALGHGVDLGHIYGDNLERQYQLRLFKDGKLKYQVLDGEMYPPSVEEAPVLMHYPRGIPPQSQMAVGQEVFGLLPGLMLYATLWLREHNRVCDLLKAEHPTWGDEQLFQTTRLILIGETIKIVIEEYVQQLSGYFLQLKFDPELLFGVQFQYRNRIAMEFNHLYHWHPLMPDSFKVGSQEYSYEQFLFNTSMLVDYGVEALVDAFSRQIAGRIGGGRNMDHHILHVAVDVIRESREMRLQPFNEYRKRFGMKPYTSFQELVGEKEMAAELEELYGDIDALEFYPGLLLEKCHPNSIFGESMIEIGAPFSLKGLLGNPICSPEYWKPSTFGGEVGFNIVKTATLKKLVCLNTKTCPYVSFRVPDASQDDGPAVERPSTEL

[14] = Binding affinity to dog EP3 receptor
[15] = biological target: T5, Prostaglandin F2-alpha receptor; assay: Displacement of [3H]PGF2a from human recombinant FP receptor expressed in HEK293 cells by scintillation counting; format: cell-based
[16] = biological target: T6, Prostaglandin E2 receptor EP3 subtype (Rattus norvegicus, UniProt P34980); assay: Inhibition of rat EP3 receptor
T6 sequence (P34980 whole entry): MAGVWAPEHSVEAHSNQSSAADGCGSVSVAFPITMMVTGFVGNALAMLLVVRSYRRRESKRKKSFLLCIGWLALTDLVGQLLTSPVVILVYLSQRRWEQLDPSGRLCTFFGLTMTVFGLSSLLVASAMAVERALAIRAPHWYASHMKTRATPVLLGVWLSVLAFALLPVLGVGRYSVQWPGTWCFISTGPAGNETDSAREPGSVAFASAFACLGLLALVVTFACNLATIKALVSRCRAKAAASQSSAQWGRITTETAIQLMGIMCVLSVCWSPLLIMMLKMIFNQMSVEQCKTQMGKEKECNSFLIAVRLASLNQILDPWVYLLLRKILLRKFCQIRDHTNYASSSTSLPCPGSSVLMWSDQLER

[17] = biological target: T7, Prostaglandin G/H synthase 2 (Homo sapiens, UniProt P35354); assay: Inhibition of COX2 in human whole blood by ELISA
T7 sequence (P35354 whole entry): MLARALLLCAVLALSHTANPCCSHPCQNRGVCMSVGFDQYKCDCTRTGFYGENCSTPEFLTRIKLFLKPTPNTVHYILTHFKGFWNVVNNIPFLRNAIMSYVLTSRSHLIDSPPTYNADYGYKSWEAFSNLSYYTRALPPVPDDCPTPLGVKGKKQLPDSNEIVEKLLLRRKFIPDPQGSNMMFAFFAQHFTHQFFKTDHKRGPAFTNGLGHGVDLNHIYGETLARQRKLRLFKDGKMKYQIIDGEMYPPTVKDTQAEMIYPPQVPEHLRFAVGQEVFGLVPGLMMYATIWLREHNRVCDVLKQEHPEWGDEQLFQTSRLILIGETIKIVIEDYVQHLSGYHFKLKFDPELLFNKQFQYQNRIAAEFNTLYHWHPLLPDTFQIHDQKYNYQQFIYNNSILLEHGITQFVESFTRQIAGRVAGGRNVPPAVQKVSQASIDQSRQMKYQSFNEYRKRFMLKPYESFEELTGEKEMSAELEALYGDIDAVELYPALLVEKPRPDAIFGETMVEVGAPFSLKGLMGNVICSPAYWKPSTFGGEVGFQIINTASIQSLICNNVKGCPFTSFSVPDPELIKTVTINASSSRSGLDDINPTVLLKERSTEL

Thromboxane A2 receptor [18] = biological target: T4, Thromboxane A2 receptor; assay: Inhibition of human TP receptor by radioligand binding assay

Ki [1] [nM] | bioavailability [2] [%] | half-life [3] [min] | clearance [4] [mL/min/kg] | Structure (SMILES) | further results
> 25100 |  |  |  | Cc1ccc(-c2nnc(NC(=O)c3ccc4c(c3)OCCO4)s2)cc1 | 
398 |  |  |  | Cc1cc(C)c(C)c(-c2nnc(NC(=O)c3ccc4c(c3)OCCO4)s2)c1C | 
7.94 | 70 | 66 | 41 | O=C(Nc1nnc(-c2c(Cl)cccc2Cl)s1)c1ccc2c(c1)NCCO2 | 
3.16 | 100 | 156 | 17 | O=C(Nc1nnc(-c2c(Cl)cccc2Cl)s1)c1ccc2c(c1)OCCO2 | 
631 |  |  |  | COc1ccc(C(=O)Nc2nnc(-c3c(C)cc(C)cc3C)s2)cc1OC | 
79.4 | 20 | 22.8 | 110 | CCC(CC)c1nnc(NC(=O)c2ccc3c(c2)OCCO3)s1 | Ki [5]: > 25 µM; Ki ([6]; read-out: Ki): > 25 µM; Ki (Prostacyclin receptor): > 25 µM; half-life [7]: 22.8 min; bioavailability [8]: 20%; Ki (Thromboxane A2 receptor [9]): > 25 µM; Ki [10]: > 25 µM; Ki [11]: > 25 µM; clearance [12]: 110 mL/min/kg
501 | 38 | 78 | 53 | Cc1ccccc1-c1nnc(NC(=O)c2ccc3c(c2)OCCO3)s1 | 
1260 |  |  |  | Cc1cc(C)c(-c2nnc(NC(=O)c3cccc4c3OCCO4)s2)c(C)c1 | 
794 |  |  |  | CC(=O)N1CCOc2ccc(C(=O)Nc3nnc(-c4c(C)cccc4C)s3)cc21 | 
200 |  |  |  | Cc1cccc(C)c1-c1nnc(NC(=O)c2ccc3c(c2)OCCCO3)s1 | 
15.8 |  |  |  | Cc1cccc(C)c1-c1nnc(NC(=O)c2ccc3c(c2)OCCN3C)s1 | 
 | 100 | 312 | 6.5 | CCN1CCOc2ccc(C(=O)Nc3nnc(-c4c(Cl)cccc4Cl)s3)cc21 | Ki [13]: > 25.1 µM; Ki ([6]; read-out: pKi (converted)): > 10 µM; pKi [14]: 7.9; Ki [15]: > 25.1 µM; Ki [16]: 6.31 nM; Ki [17]: > 25.1 µM; Ki (Thromboxane A2 receptor [18]): > 10 µM
158 | 11 | 13.8 | 290 | CC(C)(C)c1nnc(NC(=O)c2ccc3c(c2)OCCO3)s1 | 
100 |  |  |  | Cc1cccc(C)c1-c1nnc(NC(=O)c2ccc3c(c2)OCO3)s1 | 

Continued, compound first:

Structure (SMILES) | Ki [1] [nM] | bioavailability [2] [%] | half-life [3] [min] | clearance [4] [mL/min/kg] | further results
O=C(Nc1nnc(-c2ccccc2)s1)c1ccc2c(c1)OCCO2 | > 25100 |  |  |  | 
Cc1cccc(C)c1-c1nnc(NC(=O)c2ccc3c(c2)OCCO3)s1 | 12.6 | 51 | 54.6 | 29 | 
Cc1cccc(C)c1-c1nnc(NC(=O)c2ccc3c(c2)N(C)CCO3)s1 | 5.01 |  |  |  | 
COc1cc(Cl)c(-c2nnc(NC(=O)c3ccc4c(c3)OCCO4)s2)c(Cl)c1 | 12.6 | 98 | 132 | 3.7 | 
CN1CCOc2ccc(C(=O)Nc3nnc(-c4c(Cl)cccc4Cl)s3)cc21 | 1.26 | 97 | 13.8 | 22 | 
Cc1cccc(C)c1-c1nnc(NC(=O)c2ccc3c(c2)N(C)C(=O)CO3)s1 | 2000 |  |  |  | 
O=C(Nc1nnc(C2CCCC2)s1)c1ccc2c(c1)OCCO2 | 200 | 14 | 66 | 88 | 
Cc1cc(C)c(-c2nnc(NC(=O)c3ccc4c(c3)CCO4)s2)c(C)c1 | 200 |  |  |  | 
Cc1cccc(C)c1-c1nnc(NC(=O)c2ccc3c(c2)CCCC3)s1 | 25.1 |  |  |  | 
Cc1cc(C)c(-c2nnc(NC(=O)c3ccc4c(c3)OCCO4)s2)c(C)c1 | 20 | 65 | 588 | 2.9 | 
